Experimental data as given in ChEMBL document CHEMBL4354879, “Bioisosteric Discovery of NPA101.3, a Second-Generation RET/VEGFR2 Inhibitor Optimized for Single-Agent Polypharmacology” (J Med Chem, 2020).
The source made the active and inactive calls. No cut-off for these calls is given here.

Key:
[1] = system: Proto-oncogene tyrosine-protein kinase receptor Ret (Homo sapiens), P07949 [V804L]; experiment: Inhibition of RET isoform 9 V804L mutant (unknown origin) expressed in rat Rat1 assessed as reduction in RET phosphorylation at Y1062 residue at 1 to 100 nM measured after 2 hrs by Western blot analysis; assay type: cell-based
Sequence of Proto-oncogene tyrosine-protein kinase receptor Ret (Homo sapiens), P07949 [V804L] (P07949 whole entry V804L, canonical isoform): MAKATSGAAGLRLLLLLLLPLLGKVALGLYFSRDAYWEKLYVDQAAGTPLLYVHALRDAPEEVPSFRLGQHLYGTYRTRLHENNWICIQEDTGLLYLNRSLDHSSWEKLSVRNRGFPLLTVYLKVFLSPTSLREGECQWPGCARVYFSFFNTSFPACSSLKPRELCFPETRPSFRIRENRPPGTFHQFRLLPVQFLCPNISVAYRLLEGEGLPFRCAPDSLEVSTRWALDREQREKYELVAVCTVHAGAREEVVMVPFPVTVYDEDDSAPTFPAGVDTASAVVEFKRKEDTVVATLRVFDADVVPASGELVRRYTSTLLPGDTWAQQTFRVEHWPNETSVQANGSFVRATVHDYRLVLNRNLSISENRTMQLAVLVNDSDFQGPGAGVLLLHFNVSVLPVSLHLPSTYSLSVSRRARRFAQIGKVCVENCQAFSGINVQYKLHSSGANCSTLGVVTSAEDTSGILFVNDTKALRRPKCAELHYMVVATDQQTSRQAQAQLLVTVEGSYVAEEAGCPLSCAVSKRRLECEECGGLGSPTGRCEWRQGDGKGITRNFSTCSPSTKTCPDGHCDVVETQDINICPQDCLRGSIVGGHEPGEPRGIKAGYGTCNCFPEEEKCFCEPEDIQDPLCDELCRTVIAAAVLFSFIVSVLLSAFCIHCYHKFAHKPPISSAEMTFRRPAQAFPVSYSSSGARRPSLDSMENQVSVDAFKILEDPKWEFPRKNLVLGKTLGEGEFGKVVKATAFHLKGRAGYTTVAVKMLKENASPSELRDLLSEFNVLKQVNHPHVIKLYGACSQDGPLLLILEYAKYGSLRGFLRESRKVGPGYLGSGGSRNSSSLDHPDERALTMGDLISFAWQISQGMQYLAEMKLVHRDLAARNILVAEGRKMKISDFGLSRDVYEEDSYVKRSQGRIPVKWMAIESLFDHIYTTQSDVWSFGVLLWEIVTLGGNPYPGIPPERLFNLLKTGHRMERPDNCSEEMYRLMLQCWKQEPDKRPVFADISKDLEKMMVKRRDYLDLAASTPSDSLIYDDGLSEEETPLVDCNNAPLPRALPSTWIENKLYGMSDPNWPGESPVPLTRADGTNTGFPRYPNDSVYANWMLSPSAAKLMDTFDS
How it was run: (§1)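 Serum-starved RAT1 (RET point mutants) or NIH3T3 (RET rearrangements) cells expressing short RET-9 isoform, treated 2 h; 50 μg total lysate immunoblotted with anti-phospho-Y1062 and anti-phospho-Y905 RET antibodies, normalized to total RET; ECL detection. Compound from 50 mM DMSO stock diluted in growth medium.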

PC-9 = experiment: Cytotoxicity against RET deficient human PC9 cells supplemented with fresh medium containing compound for every 2 to 3 days measured during compound dosing; assay type: functional, cell-based
How it was run: (§2)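 Human RET-negative lines were seeded in six-well plates at 10000 cells/well, in 5% FCS (Nthy-ori-3-1) or 10% FCS (BCPAP, 8505-C, CALU-1, A549, PC-9). Drug or vehicle was added the day after plating, with medium changed every 2–3 days. Cells were counted every 2–3 days. IC50 was fitted from the last day of the growth curves.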

[2] = target: T1, SHC-transforming protein 1 (Homo sapiens) (UniProt P29353); experiment: Effect on SHC phosphorylation in RET deficient human 8505C cells at 1 to 100 nM measured after 2 hrs by western blot analysis; assay type: cell-based
T1 sequence (whole entry): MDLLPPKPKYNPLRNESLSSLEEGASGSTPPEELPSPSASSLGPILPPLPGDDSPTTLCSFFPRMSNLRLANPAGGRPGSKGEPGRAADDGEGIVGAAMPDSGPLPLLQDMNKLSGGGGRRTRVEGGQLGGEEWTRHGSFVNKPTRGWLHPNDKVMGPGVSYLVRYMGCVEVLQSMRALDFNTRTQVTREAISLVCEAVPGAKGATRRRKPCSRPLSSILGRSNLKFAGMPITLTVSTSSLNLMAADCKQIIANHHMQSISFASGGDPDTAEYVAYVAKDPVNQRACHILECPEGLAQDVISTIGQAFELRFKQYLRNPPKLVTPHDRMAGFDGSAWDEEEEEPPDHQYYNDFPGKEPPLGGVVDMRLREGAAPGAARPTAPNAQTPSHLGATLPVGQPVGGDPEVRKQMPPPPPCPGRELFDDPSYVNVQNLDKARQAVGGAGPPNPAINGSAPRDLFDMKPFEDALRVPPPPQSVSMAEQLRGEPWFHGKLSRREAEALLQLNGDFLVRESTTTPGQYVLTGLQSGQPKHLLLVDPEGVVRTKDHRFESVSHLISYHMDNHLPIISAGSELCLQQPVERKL

Calu-1 = experiment: Cytotoxicity against RET deficient human Calu1 cells supplemented with fresh medium containing compound for every 2 to 3 days measured during compound dosing; assay type: functional, cell-based; how it was run: as §2
[3] = target: Macrophage colony-stimulating factor 1 receptor (Homo sapiens, UniProt P07333); experiment: Inhibition of recombinant human His-tagged CSF1R cytoplasmic domain (538 to 910 residues) expressed in baculovirus expression system using peptide substrate preincubated for 60 mins followed by substrate addition by microfluidic assay
Sequence of Macrophage colony-stimulating factor 1 receptor (P07333 whole entry, the tested form may be a part): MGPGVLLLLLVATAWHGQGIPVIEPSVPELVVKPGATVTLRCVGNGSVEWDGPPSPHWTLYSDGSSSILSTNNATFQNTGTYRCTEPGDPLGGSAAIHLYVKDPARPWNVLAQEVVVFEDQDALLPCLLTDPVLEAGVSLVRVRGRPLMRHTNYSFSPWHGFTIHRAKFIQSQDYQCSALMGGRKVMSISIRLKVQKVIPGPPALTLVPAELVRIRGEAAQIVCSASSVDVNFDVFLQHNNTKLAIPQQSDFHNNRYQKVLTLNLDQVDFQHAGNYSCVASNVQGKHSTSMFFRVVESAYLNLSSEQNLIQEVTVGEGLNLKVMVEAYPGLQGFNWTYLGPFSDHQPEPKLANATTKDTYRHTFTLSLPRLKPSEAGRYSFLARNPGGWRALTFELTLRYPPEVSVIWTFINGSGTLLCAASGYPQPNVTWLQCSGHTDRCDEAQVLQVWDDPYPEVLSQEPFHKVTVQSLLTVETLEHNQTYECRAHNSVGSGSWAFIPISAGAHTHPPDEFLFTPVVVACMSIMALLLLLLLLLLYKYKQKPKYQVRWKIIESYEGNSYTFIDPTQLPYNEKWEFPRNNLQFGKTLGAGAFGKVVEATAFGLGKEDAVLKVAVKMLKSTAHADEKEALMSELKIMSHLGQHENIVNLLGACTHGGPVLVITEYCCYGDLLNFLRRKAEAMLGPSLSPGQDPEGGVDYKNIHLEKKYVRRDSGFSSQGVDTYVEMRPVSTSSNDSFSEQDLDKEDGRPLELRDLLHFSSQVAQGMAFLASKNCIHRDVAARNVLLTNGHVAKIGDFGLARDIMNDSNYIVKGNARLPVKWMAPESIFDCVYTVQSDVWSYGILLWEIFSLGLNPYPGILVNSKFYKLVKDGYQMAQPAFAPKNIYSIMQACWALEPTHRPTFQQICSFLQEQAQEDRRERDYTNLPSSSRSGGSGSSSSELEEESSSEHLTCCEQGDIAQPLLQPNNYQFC

Mus musculus [4] = experiment: In vivo inhibition of HRAS G12V mutant transfected in mouse NIH/3T3 cells implanted BALB/c nu/nu mouse assessed as reduction in MAPK phosphorylation in tumor at 1 mg/kg, po administered once daily via gavage for 3 days measured 3 hrs post-last dose by Western blot analysis; assay type: functional, organism-based
[5] = system: Proto-oncogene tyrosine-protein kinase receptor Ret (Homo sapiens), P07949 [C634R]; experiment: Inhibition of RET […] C634R mutant (unknown origin) expressed in mouse BAF3 cells assessed as reduction in RET phosphorylation at Y905 residue at 0.3 to 30 nM measured after 2 hrs by Western blot analysis; assay type: cell-based
Sequence of Proto-oncogene tyrosine-protein kinase receptor Ret (Homo sapiens), P07949 [C634R] (P07949 whole entry C634R, canonical isoform): as the sequence (P07949 whole entry V804L, canonical isoform) above, with C634R, L804V counted along it
How it was run: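 Ba/F3 cells stably expressing long-isoform RET-51 mutants (electroporation), cultured in RPMI/10% FCS without IL-3; RET phosphorylation read by Western blot with anti-phospho-Y905 and anti-phospho-Y1062 antibodies, ECL detection.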

Mus musculus [6] = experiment: In vivo inhibition of RET isoform 9 C634Y mutant transfected in mouse NIH/3T3 cells implanted BALB/c nu/nu mouse assessed as reduction in SHC phosphorylation in tumor at 1 mg/kg, po administered once daily via gavage for 3 days measured 3 hrs post-last dose by Western blot analysis
[7] = Toxicity in BALB/c nu/nu mouse assessed as change in calcium level at 10 mg/kg, po administered daily for 7 days; assay type: organism-based; details: in vivo, 168 h
[8] = Toxicity in BALB/c nu/nu mouse assessed as change in phosphorus level at 10 mg/kg, po administered daily for 7 days; assay type: organism-based; details: in vivo, 168 h
Mus musculus [9] = experiment: In vivo inhibition of RET isoform 9 C634Y mutant transfected in mouse NIH/3T3 cells implanted BALB/c nu/nu mouse assessed as reduction in MAPK phosphorylation at 3 mg/kg, po administered once daily via gavage for 2 days measured 3 hrs post-last dose by Western blot analysis
[10] = system: Proto-oncogene tyrosine-protein kinase receptor Ret (Homo sapiens), P07949 [C634R]; experiment: Inhibition of RET isoform 9 C634R mutant (unknown origin) expressed in rat Rat1 assessed as reduction in RET phosphorylation at Y1062 residue at 0.3 nM measured after 2 hrs by Western blot analysis; assay type: cell-based
How it was run: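 RAT1 fibroblasts expressing RET-9 C634R, serum-starved, treated 2 h with 0.1–10.0 nM; 50 μg lysate blotted for RET pY905 and pY1062, normalized to total RET; ECL detection.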

Mus musculus [11] = experiment: In vivo inhibition of RET isoform 9 C634Y mutant transfected in mouse NIH/3T3 cells implanted BALB/c nu/nu mouse assessed as reduction in RET phosphorylation at Y1062 residue at 3 mg/kg, po administered once daily via gavage for 2 days measured 3 hrs post-last dose by Western blot analysis
Mus musculus [12] = experiment: In vivo inhibition of RET isoform 9 C634R mutant transfected in mouse NIH/3T3 cells implanted BALB/c nu/nu mouse assessed as reduction in RET phosphorylation at Y905 residue in tumor at 1 mg/kg, po administered once daily via gavage for 3 days measured 3 hrs post-last dose by Western blot analysis; assay type: functional, organism-based
Homo sapiens [13] = species on record: Homo sapiens; experiment: Effect on MAPK phosphorylation in RET deficient human Calu1 cells at 1 to 100 nM measured after 2 hrs by western blot analysis
[14] = system: Proto-oncogene tyrosine-protein kinase receptor Ret (Homo sapiens), P07949 [C634W]; experiment: Inhibition of Ret isoform 9 C634W mutant in human TT cells assessed as reduction in phosphorylation at Y1062 residue at 0.3 to 30 nM measured after 2 hrs by Western blot analysis; assay type: cell-based
Sequence of Proto-oncogene tyrosine-protein kinase receptor Ret (Homo sapiens), P07949 [C634W] (P07949 whole entry C634W, canonical isoform): as the sequence (P07949 whole entry V804L, canonical isoform) above, with C634W, L804V counted along it

Homo sapiens [15] = species on record: Homo sapiens; experiment: Inhibition of NCOA4/RET isoform 9 (unknown origin) expressed in mouse NIH/3T3 cells assessed as reduction in RET phosphorylation at Y905 residue at 1 to 100 nM measured after 2 hrs by Western blot analysis; assay type: cell-based; how it was run: as §1
A549 = experiment: Cytotoxicity against RET deficient human A549 cells supplemented with fresh medium containing compound for every 2 to 3 days measured during compound dosing; assay type: functional, cell-based; how it was run: as §2

inhibition [1]: Active
Activity [2]: inactive
IC50 [3]: 46 nM
inhibition [5]: Active
inhibition [10]: Active
Activity (Homo sapiens [13]): inactive
inhibition [14]: Active
Compound: CC(C)(C)c1cc(NC(=O)Cc2ccc(-n3cnc4cc(-c5ccc(S(C)(=O)=O)cc5)ccc43)cc2)no1
IC50 (PC-9): > 100 nM
IC50 (Calu-1): > 100 nM
inhibition (Mus musculus [4]): inactive
inhibition (Mus musculus [6]): Active
Activity [7]: Non-Toxic
Activity [8]: Non-Toxic
inhibition (Mus musculus [9]): Active
inhibition (Mus musculus [11]): Active
inhibition (Mus musculus [12]): Active
inhibition (Homo sapiens [15]): Active
IC50 (A549): > 100 nM
